# Measured values from different studies.
# Each line is one published result; the experiments were not run side by side.
# Target: Serine/threonine-protein kinase ULK1 (ULK1, Homo sapiens, UniProt O75385)
# One construct used (O75385 1-1050): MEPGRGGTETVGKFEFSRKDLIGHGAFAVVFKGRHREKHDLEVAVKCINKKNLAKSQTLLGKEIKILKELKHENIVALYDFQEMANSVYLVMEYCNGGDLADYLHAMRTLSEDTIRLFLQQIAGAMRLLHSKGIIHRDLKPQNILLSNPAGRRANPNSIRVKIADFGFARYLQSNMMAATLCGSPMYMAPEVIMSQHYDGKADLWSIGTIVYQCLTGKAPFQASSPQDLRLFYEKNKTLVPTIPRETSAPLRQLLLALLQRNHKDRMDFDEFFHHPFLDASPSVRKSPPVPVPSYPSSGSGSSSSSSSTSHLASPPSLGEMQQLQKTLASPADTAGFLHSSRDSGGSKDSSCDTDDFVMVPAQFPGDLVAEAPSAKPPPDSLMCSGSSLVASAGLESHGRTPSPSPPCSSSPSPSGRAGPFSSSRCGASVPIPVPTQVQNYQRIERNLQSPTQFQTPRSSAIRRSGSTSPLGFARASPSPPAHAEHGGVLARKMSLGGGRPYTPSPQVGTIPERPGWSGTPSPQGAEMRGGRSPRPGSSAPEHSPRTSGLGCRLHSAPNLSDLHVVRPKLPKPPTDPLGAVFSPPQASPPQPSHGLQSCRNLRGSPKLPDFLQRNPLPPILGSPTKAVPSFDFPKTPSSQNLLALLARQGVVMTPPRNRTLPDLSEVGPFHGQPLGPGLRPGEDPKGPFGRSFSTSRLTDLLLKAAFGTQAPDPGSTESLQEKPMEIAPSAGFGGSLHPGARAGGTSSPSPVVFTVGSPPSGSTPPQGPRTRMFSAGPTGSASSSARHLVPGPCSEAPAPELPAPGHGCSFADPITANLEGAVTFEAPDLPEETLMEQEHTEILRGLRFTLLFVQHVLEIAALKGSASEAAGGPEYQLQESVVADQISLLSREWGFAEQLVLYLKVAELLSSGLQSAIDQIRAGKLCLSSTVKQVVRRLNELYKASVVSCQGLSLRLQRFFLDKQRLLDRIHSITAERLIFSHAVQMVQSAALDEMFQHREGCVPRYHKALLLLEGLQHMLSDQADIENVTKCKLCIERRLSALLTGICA
Structure (SMILES),effect on,technique,tested at,remaining binding
Nc1ncc2c(n1)-c1c([nH]c3ccc(C#CC4CC4)cc13)CCCC2,binding,competition with immobilised ligand,1 µM,92%
N[C@H]1CCN(c2nccc(-c3cnn4ncccc34)n2)C1,binding,,1 µM,100%
O=C(NCCCN1CCOCC1)c1ccc(Nc2nccc(-c3cc4ccccc4s3)n2)cc1,binding,competition with immobilised ligand,1 µM,52%
COc1cnc(Nc2cccc(S(N)(=O)=O)c2)nc1N1CCN(c2ccccc2)CC1,binding,competition with immobilised ligand,1 µM,73%
O=C(NCC1CCOCC1)c1n[nH]cc1NC(=O)c1c(F)cccc1F,binding,competition with immobilised ligand,1 µM,86%
CNC(=O)c1ccccc1Nc1cc(Nc2ccc(N3CCOCC3)cc2OC)ncc1C(F)(F)F,binding,competition with immobilised ligand,1 µM,< 10%
CN(C)C(=O)Cn1cc(-c2nc([C@@](C)(c3ccc(-c4cnc(N)nc4)cc3)C3CC3)no2)cn1,cell-free assay,competition with immobilised ligand,1 µM,77%
CN(CCCC(F)(F)F)c1nccc(-c2cnn3ncccc23)n1,binding,,1 µM,79%
CN(C(=O)c1ccccc1)c1cc(N(C)c2ccc3c(c2)CCc2ccc(C(=O)NCCN4CCOCC4)cc2C3=O)ccc1F,cell-free assay,competition with immobilised ligand,1 µM,100%
FC(F)(F)Oc1cccc(-c2cnc3ccc(-c4ccncc4)nn23)c1,binding,competition with immobilised ligand,5 µM,82%
Cc1cnn2ncc(-c3ccnc(N(C)C)n3)c2c1,binding,,1 µM,100%
O=C(c1ccc(Nc2ncc(Cl)c(-c3ccc(Cl)s3)n2)cc1)N1CCC(N2CCCC2)CC1,binding,competition with immobilised ligand,1 µM,1.8%
C[C@H]1CCN(c2nccc(-c3cnn4ncccc34)n2)C1,binding,,1 µM,85%
c1ccc(N2CCN(Cc3nc4ccccc4[nH]3)CC2)nc1,binding,competition with immobilised ligand,1 µM,100%
CN(C)c1nccc(-c2cnn3ncccc23)n1,binding,,1 µM,96%
CN(C)CC#Cc1ccc(OCCCc2sc(N3CCc4cccc(C(=O)Nc5nc6ccccc6s5)c4C3)nc2C(=O)O)c(F)c1,cell-free assay,competition with immobilised ligand,1 µM,100%
CN(C)c1nccc(-c2cnc3ncccn23)n1,binding,,1 µM,71%
CC1=C(C#N)C(c2ccc3c(c2)c(NC(=O)c2ccccc2C)nn3C)C(C#N)=C(C)N1,cell-free assay,competition with immobilised ligand,1 µM,86%
CCN1CCN(Cc2ccc(C(=O)Nc3ccc(C)c(Oc4ccc5c(c4)CC(=O)N5)c3)cc2C(F)(F)F)CC1,binding,competition with immobilised ligand,1 µM,100%
O=C(c1ccc(Nc2nccc(-c3cc4ccccc4s3)n2)cc1)N1CCC(N2CCCC2)CC1,binding,competition with immobilised ligand,1 µM,50%
O=C1CCc2cc(Nc3cc(OC4CCOCC4)c([N+](=O)[O-])cc3Cl)ccc2N1,cell-free assay,competition with immobilised ligand,1 µM,87%
